Assay outcomes as filed in PubChem BioAssay.
Sampled rows, rich in hits. Any-hit rate of the full collection: about 2.1%.
MEKK3 PB1 HTS: MEKK3-MEK5 PB1 interaction, increase or decrease; bead-based flow cytometry, Alexa488-MEK5 binding to MEKK3; actives lie on both sides; 0 = blocked by unlabeled MEK5, 100 = vehicle; 290,000 tested, 1.4% active; Q99759; binding response (% of control), % at 10 µM;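 active = binding response more than 3 SD above or below the average of its plate-row segment, actives on both sides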;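 note: Alexa488 bead fluorescence after subtracting the streptavidin-only scavenger bead signal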
MEKK2 mut-MEK5: signal of MEK5 binding to mutant human MEKK2 PB1 domain; bead flow cytometry, Alexa488-MEK5 binding to MEKK2 mutant; percent response, % at 10 µM; 290,000 tested, 0.35% active; AID 1530; in the data active = percent response above about 24%, passing the limit was not always enough
MEKK2 WT-MEK5: raises or lowers MEK5 binding to wildtype human MEKK2 PB1 domain; bead flow cytometry, Alexa488-MEK5 binding to MEKK2 WT; actives lie on both sides; binding response (% of control), % at 10 µM; AID 1531; Q9Y2U5; 290,000 tested, 1.1% active; in the data active = binding response below about 67% or above about 130%
GSK3A inh: human GSK-3 alpha kinase inhibition | 320,000 tested, 0.1% active | P49840 | inhibition, % at 10 µM | ADP-Glo luminescence, 60 min;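 active = more than half of replicates show inhibition above 20%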;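 note: GST-tagged GSK-3 alpha with peptide substrate and 25 µM ATP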
STK33 kinase inh: blocks human STK33 kinase activity. Q9BYT3. purified STK33, MBP phosphorylation, ADP-Glo luminescence. inhibition, % at 10 µM. 320,000 tested, 0.073% active;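 active = inhibition at or above 25%, using the most active replicate where run in duplicate; inactive = inhibition below 25%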
GSK3B inh: human GSK3beta kinase inhibition; GST-GSK3beta kinase, ADP-Glo luminescence, 60 min; hits give low values; P49841; 300,000 tested, 0.038% active; AID 2097; activity score (negative = inhibition), % at 10 µM;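 active = more than half of replicate wells score below -50%, meaning over 50% inhibition versus plate controls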
Target sequence (P49841 whole entry, looked up): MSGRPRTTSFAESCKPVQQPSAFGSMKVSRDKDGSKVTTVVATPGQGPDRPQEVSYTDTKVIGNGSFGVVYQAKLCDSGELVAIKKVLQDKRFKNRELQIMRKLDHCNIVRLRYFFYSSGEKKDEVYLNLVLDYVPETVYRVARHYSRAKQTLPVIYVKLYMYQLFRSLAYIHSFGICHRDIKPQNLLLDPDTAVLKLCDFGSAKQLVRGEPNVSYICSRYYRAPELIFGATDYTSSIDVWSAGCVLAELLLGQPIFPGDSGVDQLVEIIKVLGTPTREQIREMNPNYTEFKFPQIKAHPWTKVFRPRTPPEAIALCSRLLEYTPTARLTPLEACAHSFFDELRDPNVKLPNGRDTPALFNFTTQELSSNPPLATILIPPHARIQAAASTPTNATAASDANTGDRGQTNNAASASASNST
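Test system: GST-tagged human GSK3beta kinase, cell-free; evaluation: activity score scaled between in-plate DMSO and GW8510 controls; measured by: ADP-Glo luminescence; incubation: 60 min reaction, RT; benchmarks: DMSO and 20 µM GW8510; reagent: peptide substrate plus 25 µM ATP (final); medium: Tris/MgCl2 kinase buffer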
MEKK2wt confirm: raises or lowers MEK5 binding to wildtype human MEKK2, retest. shares compounds with MEKK3 PB1 HTS. bead flow cytometry, Alexa488-MEK5 binding to MEKK2 WT; actives lie on both sides. binding response (% of control), % at 10 µM. 5,900 tested, 2.4% active. AID 1892; in the data active = binding response below about 16% or above about 210%; inactive = in between
MEKK2mut confirm: signal of MEK5 binding to mutant human MEKK2, retest; shares compounds with MEKK3 PB1 HTS; bead flow cytometry, Alexa488-MEK5 binding to MEKK2 mutant; percent response, % at 10 µM; 5,900 tested, 2% active; AID 1893; in the data active = percent response mostly above about 71%, no sharp cut-off; inactive = mostly below about 38%;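 note: higher means compound restores mutant binding toward wildtype level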
MEKK3-MEK5 inh: confirmation of inhibitors of MEK5 binding to human MEKK3; shares compounds with MEKK3 PB1 HTS; bead flow cytometry, Alexa488-MEK5 binding to MEKK3; hits give low values; binding response (% of control), % at 10 µM; 5,900 tested, 1.8% active; AID 1894;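 active = binding response below 72% of control, or above a set upper limit, though filed actives all read lower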;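 note: lower values mean stronger disruption of MEK5 binding to MEKK3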
A number is an active result; 0 = inactive; - = no result shown; + = active, no number; ! = not active in a repeat; [ ] = remark or other dose.

SMILES | MEKK3 PB1 HTS | MEKK2 mut-MEK5 | MEKK2 WT-MEK5 | GSK3A inh | STK33 kinase inh | GSK3B inh | MEKK2wt confirm | MEKK2mut confirm | MEKK3-MEK5 inh
CCOC(=O)N1CCN(C(=O)C2CCN(C(=O)c3cc(OC)cc(OC)c3)CC2)CC1 | 142 | 0 | 0 | 0 | 0 | 0 | 0 | 0 | 0
C/C=C/c1ccc(OCCOCCNCc2ccccc2)c(OC)c1 | 0 | 24 | 195 | 0 | 0 | 0 | 0 | 0 | 0
Cc1cc(C)nc(N2CCC(C(=O)Nc3ccc4c(c3)CCC4)CC2)n1 | 0 | 0 | 0 | 0 | 0 | 0 | - | - | -
Cc1nc(Cl)c(C(=O)NC(=O)NCc2ccccc2)c(C)c1Cl | 142 | 0 | 0 | - | - | 0 | 0 | 0 | 0
COc1ccc(Cl)cc1N/C(N)=N/c1nc(CSc2ccc(C)cc2)cc(=O)[nH]1 | 0 | 0 | 0 | 0 | 0 | 0 | - | - | -
CCCCN(C)CCNC(=S)Nc1ccc2nc(N3CCN(CC)CC3)cc(C)c2c1 | 0 | 0 | 134 | 0 | 0 | 0 | 0 | 0 | 0
COc1ccc(NC(=O)C2CCC(CNS(=O)(=O)c3cccs3)CC2)cc1 (stereo not given) | 5.0[inhibitor] | 0 | 7.0[inhibitor] | 0 | 0 | 0 | 0 | 0 | 0
O=C1CC(c2cccc(Oc3ccccc3)c2)NC(=O)N1 (stereo not given) | 0.0[inhibitor] | 0 | -1.0[inhibitor] | 0 | 0 | 0 | 0 | 0 | 0
COc1ccccc1/C=C/C(=O)Nc1cccc(S(=O)(=O)NC2=NCCCCC2)c1 | 0 | 0 | 0 | 0 | 0 | 0 | - | - | -
Cc1cccc(NC(=O)c2nc[nH]c2C(=O)N2CCN(c3ccccc3)CC2)c1 | - | - | - | 0 | 0 | - | - | - | -
COc1cccc(CC(=O)NNC(=O)CN(C)S(=O)(=O)c2ccc(C)cc2)c1 | - | - | - | 0 | 0 | - | - | - | -
NC(=O)COc1ccc(-c2noc(COc3ccccc3[N+](=O)[O-])n2)cc1 | 132 | 0 | 0 | 0 | 0 | 0 | 0 | 0 | 0
CCCCNC(=S)Nc1ccc(C(F)(F)F)cc1 | 75[inhibitor] | 0 | 0 | 0 | 0 | 0 | 0 | 0 | 0
CCn1c(SCC(=O)c2c[nH]c3ccccc23)nc2cc(S(=O)(=O)N3CCOCC3)ccc21 | 0 | 0 | 62[inhibitor] | 0 | 0 | 0 | 0 | 0 | 0
CC(C(=O)Nc1ccccc1)N1CCN(C(=O)c2ccco2)CC1 (stereo not given) | - | - | - | 0 | 0 | - | - | - | -
CC(C)(C)c1csc(Sc2ccc([N+](=O)[O-])cn2)n1 | 0 | 0 | 0 | 0 | 0 | 0 | - | - | -
Cc1ccc(NS(=O)(=O)c2cccc(C(=O)N/N=C/c3c(C)nn(-c4ccccc4)c3N3CCCC3)c2)c(C)c1 | 0 | 0 | 0 | 0 | 0 | 0 | - | - | -
C[C@H](NC(CCc1ccccc1)C(=O)O)C(=O)N1CCC[C@H]1C(=O)O (stereo not given in full) | 0 | 0 | 0 | 0 | 0 | 0 | - | - | -
COc1ccc(C2CC2C(C)=O)cc1 (stereo not given) | 134 | 0 | 0 | 0 | 0 | 0 | 0 | 0 | 0
COc1ccc(NC(=S)N2CCN(c3ccc([N+](=O)[O-])cc3)CC2)cc1OC | 0 | 0 | 0 | 0 | 0 | 0 | - | - | -
COc1ccc([N+](=O)[O-])cc1NC(=O)c1ccc(C)o1 | 187 | 0 | 0 | 0 | 0 | 0 | 0 | 0 | 0
COC(=O)NCC(c1ccco1)N1CCN(c2ccc(OC)cc2)CC1 (stereo not given) | 0 | 0 | 0 | - | 0 | 0 | - | - | -
COc1ccc(NC(=O)NCCN2CCc3ccccc3C2)cc1 | 0 | 0 | 0 | 0 | 0 | 0 | - | - | -
COC(=O)C(C)N(C#N)c1nc(C)cc(C)n1 (stereo not given) | 131 | 0 | 0 | 0 | 0 | 0 | 0 | 0 | 0
CC(C)COCC(CN(Cc1ccccc1)c1ccccc1)N1CCCC1 (stereo not given) | 0 | 0 | 146! | 0 | 0 | 0 | 0 | 0 | 0
SMILES | MEKK3 PB1 HTS | MEKK2 mut-MEK5 | MEKK2 WT-MEK5 | GSK3A inh | STK33 kinase inh | GSK3B inh | MEKK2wt confirm | MEKK2mut confirm | MEKK3-MEK5 inh
O=C(CCNS(=O)(=O)c1ccc2[nH]c(=O)oc2c1)Nc1cccc(Br)c1 | 0 | 0 | 0 | 0 | 0 | 0 | - | - | -
COC(=O)CN1C(=O)N/C(=C/c2ccccc2OC)C1=O | 131 | 0 | 0 | 0 | 0 | 0 | 0 | 0 | 0
O=C(Nc1ccc2ccccc2c1)c1cc(F)c(F)cc1Cl | 0 | 0 | 0 | 0 | 0 | 0 | - | - | -
CCN(c1ccc(OC)cc1)S(=O)(=O)c1csc(C(N)=O)c1 | 0 | 0 | 0 | 0 | 0 | 0 | - | - | -
O=C1CC(c2ccc3ccccc3c2)NN1 (stereo not given) | - | - | - | 0 | 0 | - | - | - | -
Cc1ccc(/C=C/c2nc3ccccc3c(=O)[nH]2)cc1 | 0 | 0 | 0 | 0 | 0 | 0 | - | - | -
CCC(c1nnnn1C1CCCC1)N1CCN(c2ccccc2F)CC1 (stereo not given) | 0 | 0 | 0 | 0 | 0 | 0 | - | - | -
C(=C\c1nccc2c1[nH]c1ccccc12)/c1ccccc1 | 0 | 0 | 0 | 0 | 0 | 0 | - | - | -
O=C(CSc1ccc(-c2ccco2)nn1)c1ccc(F)cc1 | 128 | 0 | 0 | 0 | 0 | 0 | 0 | 0 | 0
CC(=O)Nc1ccc(SC[C@H](C)CN2CC[C@H](C(C)(C)C)CCC2=O)cc1 | - | - | - | 0 | 0 | - | - | - | -
COc1ccc(/C=N/N=C2/NC(=O)C(CC(=O)O)S2)cc1OCc1ccccc1Cl (stereo not given) | 146 | 0 | 0 | 0 | 0 | 0 | 0 | 0 | 0
CCC(C)n1c(SCc2ccccc2)nc2ccsc2c1=O (stereo not given) | 151 | 0 | 0 | 0 | 0 | 0 | 0 | 0 | 0
Oc1ccccc1CNCCCN1CCOCC1 | 0 | 0 | 0 | 0 | 0 | 0 | - | - | -
O=C(Nn1c(O)c(C=C2N=c3ccccc3=N2)sc1=S)c1ccc(Cl)cc1 | - | - | - | 0 | 0 | 0 | - | - | -
Cc1cc(C(=O)COC(=O)Cc2n[nH]c(=O)c3ccccc23)c(C)n1-c1ccc2c(c1)OCCO2 | 135 | 0 | 0 | 0 | 0 | 0 | 0 | 0 | 0
CC(=O)Nc1sc(/C(C#N)=C\c2cccc(Cl)c2)nc1-c1ccc(C)cc1 | 0 | 0 | 13.0[inhibitor] | 0 | 0 | 0 | 0 | 0 | 0
Cc1nc2c3ccccc3nc(SCC(=O)N3CC(C)CC(C)C3)n2n1 (stereo not given) | - | - | - | 0 | 0 | 0 | - | - | -
O=C(Cn1cnc([N+](=O)[O-])c1)c1ccc(Cl)cc1 | - | - | - | 0 | 0 | 0 | - | - | -
CN(C)CCCNc1ncnc2oc(-c3ccccc3)c(-c3ccccc3)c12 | 0 | 0 | 134.0 | 0 | 0 | 0 | 0 | 0 | 0
COc1cccc(CN(C)C(=O)CCN=C2NS(=O)(=O)c3ccccc32)c1 | - | - | - | 0 | 0 | - | - | - | -
CC(=O)c1ccc(NC(=O)Nc2ccc(Br)cc2C)cc1 | 0 | 0 | 0 | 0 | 0 | 0 | - | - | -
